Laboratory results reported in publication PMC8434796 (Glycobiology, 2021).
Converted amounts (≈) assume the structure as drawn. “And” between values parts separate entries of the source, which are not always exact repeats. Equal values may be shown once.

How the values were obtained:
[1] = system: human pancreatic cancer cell (KP1-NL); details: fixed concentration 10 μM; ref Morohashi et al. 2006; cited from earlier work
Drosophila WT = details: wild-type Drosophila; ref Douris et al. 2016; cited from earlier work
[2] = system: Drosophila mutEt15 (I1056F/M); details: Drosophila line with CRISPR/Cas9 point mutation I1056F/M; ref Douris et al. 2016; cited from earlier work
NIH3T3 cells [3] = experiment: Cell population doubling time; assay type: cell-based, mouse; details: 72 h; for Doubling time: control 21 h
NIH3T3 cells [4] = experiment: Microscopic evaluation; assay type: cell-based, mouse; details: 10 μM, 3 days, HABP staining, vs DMSO control
In short: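 NIH3T3 seeded at 2 × 10^4 cells/well; next day fresh medium with 10 μM test compound, 3 days. Fixed 10 min in 10% buffered formalin, avidin-biotin blocked, biotinylated HABP overnight at 4°C, then streptavidin-Alexa 488, Hoechst and phalloidin. Confocal 40× 5 × 5 mosaics; HA-positive area as % of total cell area. Three wells. Controls: 0.05% DMSO; hyaluronidase digest of untreated cells (1 mg/mL, 30 min, 37°C).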

NIH3T3 cells [5] = experiment: Inhibition of hyaluronan secreted in NIH3T3 cell culture media; assay type: cell-based, mouse; details: for IC50: Mus musculus, NIH3T3, 72 h, read-out: IC50 for inhibition of hyaluronan deposition in cell culture media; for Effect on hyaluronan production (in words): NIH3T3 HA production assay
NIH3T3 cells [6] = experiment: MTT cell viability assay; assay type: cell-based, mouse; details: proliferating NIH3T3 cells, 3 days incubation
In short: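 Proliferating NIH3T3 fibroblasts exposed for 3 days to rising test compound concentrations. MTT (5 mg/mL in PBS, 10 μL per 100 μL medium) incubated 3 h at 37°C, 5% CO2. Plates centrifuged, medium removed, formazan dissolved in DMSO, absorbance read at 570 nm. n = 3.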

HAS2 = experiment: qPCR relative expression of HAS2 in NIH3T3 cells; assay type: cell-based, mouse
In short: (§1)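 Total RNA isolated with TRI reagent; concentration and quality checked by spectrophotometry and electrophoresis. Target mRNA quantified by SYBR Green real-time qPCR and normalized to GAPDH mRNA. Values are mean ± SD of three technical replicates.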

HAS3 = experiment: qPCR relative expression of HAS3 in NIH3T3 cells; assay type: cell-based, mouse
In short: as §1

Hyal1 = experiment: qPCR relative expression of Hyal1 in NIH3T3 cells; assay type: cell-based, mouse
In short: as §1

Hyal2 = experiment: qPCR relative expression of Hyal2 in NIH3T3 cells; assay type: cell-based, mouse
In short: as §1

[7] = system: CCl4 induced liver fibrosis; experiment: CCl4-induced liver fibrosis in mice; assay type: in vivo; details: for Blood parameters, compound alone vs control group: mice treated by compound only, 600 mg/kg daily; for Hepatotoxicity of compound alone (AST/ALT): mice, daily dose of 600 mg/kg per os
zebrafish embryos = details: ref Park et al. 2019; cited from earlier work
[8] = system: CCl4 induced liver fibrosis; details: CCl4 treated animals; ref Andreichenko et al. 2019; cited from earlier work
[9] = system: hyaluronan synthase activity; details: plasma membrane preparations containing hyaluronan synthase activity; ref Nakamura et al. 1997; cited from earlier work
[10] = system: A2058 melanoma cells, MCF-7 and MDA-MB-361 breast, SKOV-3 ovarian and UT-SCC118 squamous carcinoma cells; details: incubation with 4MU; ref Kultti et al. 2009; cited from earlier work
endothelial cells = details: 0.6 μM, ref Nagy et al. 2010; cited from earlier work
B16F10 cells = details: 30 μM, ref Nagy et al. 2019; cited from earlier work
[11] = mice fed with 5% chow, averaged over 24 h; ref Kuipers et al. 2016; cited from earlier work

Structure (SMILES): COc1ccc2c(C)cc(=O)oc2c1 [II, 7-methoxy-4-methyl coumarin]
- Inhibitory activity on HA production (in words) [1]: inactive

Structure (SMILES): O=C(NC(=O)c1c(F)cccc1F)Nc1cc(Cl)c(OC(F)(F)C(F)C(F)(F)F)cc1Cl (centres unmarked) [lufenuron]
- LC50 WT (Drosophila WT): 0.148 µg/mL (≈ 0.29 µM)
- LC50 mutEt15 [2]: 16.659 µg/mL (≈ 32.6 µM)

Structure (SMILES): Cc1c2c(cc3c(-c4ccccc4)cc(=O)oc13)C(=O)CC1(CCNCC1)O2 [Compound VII, 10′-methyl-6′-phenyl-3′H-spiro[piperidine-4,2′-pyrano[3,2-g]chromene]-4′,8′-dione]
- Concentration from/over which doubling time increased (NIH3T3 cells [3]): over 10 μM
- Decrease of the percentage of HA-positive area (NIH3T3 cells [4]): at least 3 times

Structure (SMILES): O=C(NC(=O)c1ccccc1Cl)Nc1ccc(OC(F)(F)F)cc1 [triflumuron, 2-chloro-N-[[4-(trifluoromethoxy)phenyl]carbamoyl] benzamide]
- IC50 (NIH3T3 cells [5]): 1.48 ± 1.44 µM
- Not toxic in concentrations up to (MTT) (NIH3T3 cells [6]): > 1 mM

Structure (SMILES): CCOc1cc(C(C)(C)C)ccc1C1COC(c2c(F)cccc2F)=N1 (centres unmarked) [etoxazole, 4-(4-tert-butyl-2-ethoxyphenyl)-2-(2,6-difluorophenyl)-4,5-dihydro-1,3-oxazole]
- IC50 (NIH3T3 cells [5]): 4.21 ± 3.82 µM
- Not toxic in concentrations up to (MTT) (NIH3T3 cells [6]): > 1 mM
- Upregulation of HAS2 expression (HAS2; NIH3T3 cells, 120 μM): ~1.5 times
- Suppression of HAS2 expression (HAS2; NIH3T3 cells, doses higher than 120 μM): up to 80%
- Inhibited HAS3 expression at concentrations higher than (HAS3): higher than 250 μM
- Hyal1 level (in words) (Hyal1; NIH3T3 cells, all tested concentrations): significantly dropped
- Level of Hyal2 (in words) (Hyal2): not affected
- αSMA level in liver homogenate (western blot) ([7]; CCl4-treated mice, 600 mg/kg daily per os, n = 5): significant reduction
- Plasma HA ([7]; CCl4-treated mice, 600 mg/kg daily per os, 600 mg/kg): reduced plasma HA to near the control levels
- Plasma HA ([7]; CCl4-treated mice, 600 mg/kg daily per os, listed as Etoxazole, 600 mg/kg): reduced HA production
- Blood parameters, compound alone vs control group [7]: did not find any significant differences
- Hepatotoxicity of compound alone (AST/ALT) [7]: no hepatotoxicity
- Effect on cardiovascular development (in words) (zebrafish embryos): inhibits cardiovascular development

Structure (SMILES): O=C(NC(=O)c1c(F)cccc1F)Nc1ccc(Cl)cc1 [diflubenzuron]
- LC50 WT (Drosophila WT): 0.322 µg/mL (≈ 1.04 µM)
- LC50 mutEt15 [2]: > 5000 µg/mL

Structure (SMILES): Cc1cc(=O)oc2c(C)c3c(cc12)C(=O)CC1(CCCCC1)O3 [Compound IX, 6′,10′-dimethyl-3′H-spiro[cyclohexane-1,2′-pyrano[3,2-g]chromene]-4′,8′-dione]
- Effect on hyaluronan production (in words) (NIH3T3 cells [5]): completely abrogated inhibition of hyaluronan production
- Did not affect cell viability at concentrations up to (NIH3T3 cells [6]): > 1 mM
- Not toxic in concentrations up to (MTT) (NIH3T3 cells [6]): > 0.5 mM
- Doubling time (NIH3T3 cells [3]; all tested concentrations): 16.5 h

Structure (SMILES): CC(C)N1C(=O)N(c2ccccc2)CSC1=NC(C)(C)C [buprofezin, 2-(tert-butylimino)-5-phenyl-3-(propan-2-yl)-1,3,5-thiadiazinan-4-one]
- IC50 (NIH3T3 cells [5]): 1.24 ± 0.87 µM
- Not toxic in concentrations up to (MTT) (NIH3T3 cells [6]): > 1 mM
- LC50 WT (Drosophila WT): 53.2 µg/mL (≈ 174 µM)
- LC50 mutEt15 [2]: > 1000 µg/mL

Structure (SMILES): CCN(CC)Cc1cc2c(-c3ccccc3)cc(=O)oc2c(C)c1O [IV, 6-((diethylamino)methyl)-7-hydroxy-8-methyl-4-phenyl-2H-chromen-2-one]
- Concentration from/over which doubling time increased (NIH3T3 cells [3]): ≥ 500 µM

Structure (SMILES): C[C@@H]([C@H](N)C(=O)N[C@H](C(=O)O)[C@H]1O[C@@H](n2ccc(=O)[nH]c2=O)[C@H](O)[C@@H]1O)[C@H](O)c1ccc(O)cn1 [nikkomycin]
- Effect on hyaluronan production (in words) (NIH3T3 cells [5]): ineffective

Structure (SMILES): CC(=O)c1cc2c(C)cc(=O)oc2c(C)c1O [VIII, 6-acetyl-7-hydroxy-4,8-dimethyl-2H-chromen-2-one]
- Toxicity at concentrations higher than (MTT) (NIH3T3 cells [6]): > 60 µM
- Concentration from/over which doubling time increased (NIH3T3 cells [3]): > 50 µM
- Decrease of the percentage of HA-positive area (NIH3T3 cells [4]): at least 3 times

Structure (SMILES): Cc1c2c(cc3c(-c4ccccc4)cc(=O)oc13)C(=O)CC1(CCCCC1)O2 [Compound VI, 10′-methyl-6′-phenyl-3′H-spiro[cyclohexane-1,2′-pyrano[3,2-g]chromene]-4′,8′-dione]
- Effect on hyaluronan production (in words) (NIH3T3 cells [5]): completely abrogated inhibition of hyaluronan production
- Did not affect cell viability at concentrations up to (NIH3T3 cells [6]): > 1 mM
- Not toxic in concentrations up to (MTT) (NIH3T3 cells [6]): > 0.5 mM

Structure (SMILES): Cc1cc(=O)oc2cc(O)ccc12 [Compound 4MU, 7-hydroxy-4-methylchromen-2-one]
- Doubling time (NIH3T3 cells [3]; 250 μM): 38 h
- Concentration from/over which doubling time increased (NIH3T3 cells [3]): ≥ 60 µM
- Decrease of the percentage of HA-positive area (NIH3T3 cells [4]): at least 3 times
- IC50 (HAS2; Mus musculus, NIH3T3, read-out: IC50 for inhibition of HAS2 expression): ~250 µM
- Activated HAS3 expression at concentration over (HAS3): over 500 μM
- IC50 (Hyal1; Mus musculus, NIH3T3, read-out: Upregulated Hyal1 expression with IC50): ~250 µM
- Hyal2 expression not affected at concentrations up to (Hyal2): > 1 mM
- Plasma HA ([7]; CCl4-treated mice, 600 mg/kg daily per os): reduced plasma HA to near the control levels
- Blood parameters, compound alone vs control group [7]: did not find any significant differences
- Hepatotoxicity of compound alone (AST/ALT) [7]: no hepatotoxicity
- Collagen deposition in the liver [8]: prevented collagen deposition
- HA synthesis in cell-free assay (in words) [9]: did not inhibit HA synthesis
- Depletion of UDP-GlcUA levels [10]: 38–95%
- Reduction of hyaluronan secretion (endothelial cells): 30%
- HA production inhibition (B16F10 cells): 50%
- Effective plasma concentration [11]: 0.89 ± 0.51 μg/mL and 5.1 ± 2.9 μM

Structure (SMILES): CC(=O)c1cc2c(-c3ccccc3)cc(=O)oc2c(C)c1O [Compound V, 6-acetyl-7-hydroxy-8-methyl-4-phenyl-2H-chromen-2-one]
- Toxicity at concentrations higher than (MTT) (NIH3T3 cells [6]): higher than 125 μM
- Concentration from/over which doubling time increased (NIH3T3 cells [3]): ≥ 125 µM
